Measured values reported in ChEMBL document CHEMBL1134490, “Estradiol-16alpha-carboxylic acid esters as locally active estrogens” (2001).

Experiments:
Ishikawa = test: Relative stimulation of alkaline phosphatase (AlkP) activity in Ishikawa cells; assay type: functional, Homo sapiens
Method in brief: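 Ishikawa cells in phenol red-free medium with charcoal-stripped bovine serum, exposed for 3 days to steroid over at least 6 orders of magnitude of concentration. Cells were freeze-thawed, then given 5 mM p-nitrophenyl phosphate at pH 9.8, read kinetically at 405 nm. RSA = (1/EC50 analogue)/(1/EC50 E2) × 100. At least three experiments in duplicate.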

[1] = test system: esterase (Rattus norvegicus); test: Relative hydrolytic activity against esterase in rat hepatic microsomes; conditions: Liver

Row | RHA [1] | Compound | RSA (Ishikawa)
1 | 700 | CCOC(=O)C[C@@H]1C[C@H]2[C@@H]3CCc4cc(O)ccc4[C@H]3CC[C@]2(C)[C@H]1O | 0.3
2 | 340 | COC(=O)C[C@@H]1C[C@H]2[C@@H]3CCc4cc(O)ccc4[C@H]3CC[C@]2(C)[C@H]1O | 0.5
3 | 910 | COC(=O)CC[C@@H]1C[C@H]2[C@@H]3CCc4cc(O)ccc4[C@H]3CC[C@]2(C)[C@H]1O | 0
4 | – | C[C@]12CC[C@@H]3c4ccc(O)cc4CC[C@H]3[C@@H]1C[C@@H](CC(=O)O)[C@@H]2O | 0
5 | – | C[C@]12CC[C@@H]3c4ccc(O)cc4CC[C@H]3[C@@H]1C[C@@H](CCC(=O)O)[C@@H]2O | 0
6 | – | CC(C)OC(=O)[C@@H]1C[C@H]2[C@@H]3CCc4cc(O)ccc4[C@H]3CC[C@]2(C)[C@H]1O | 0.1
7 | – | C[C@]12CC[C@@H]3c4ccc(O)cc4CC[C@H]3[C@@H]1CCC2=O [ESTRONE] | 7
